# From ChEMBL document CHEMBL1154416, “Haemophilus ducreyi is resistant to human antimicrobial peptides” (2007)
# The source made the active and inactive calls. No cut-off for these calls is given here. Where a SMILES comes first, the peptide text is derived from it. Bridges are numbered along the chain shown (N, C = ends).
# Columns and labels:
# [1] = system: [Haemophilus] ducreyi; experiment: Bactericidal activity against Haemophilus ducreyi 35000HP assessed as survival at 0.2 ug/ml by antibacterial susceptibility test relative to control; type: functional
# Procedure, shortened: (§1)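 Viable bacteria counted by plating. Survival expressed as percentage of peptide-free control wells. Means ± standard errors of three independent assays; mixed-model analysis with Sidak adjustment, P<0.05.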
# [2] = system: [Haemophilus] ducreyi; experiment: Bactericidal activity against Haemophilus ducreyi 35000HP assessed as survival at 2 ug/ml by antibacterial susceptibility test relative to control; type: functional, organism-based; procedure, shortened: as §1
# [3] = system: [Haemophilus] ducreyi; experiment: Bactericidal activity against Haemophilus ducreyi 35000HP assessed as survival at 20 ug/ml by antibacterial susceptibility test relative to control; type: functional, organism-based; procedure, shortened: as §1
# [4] = system: [Haemophilus] ducreyi; experiment: Bactericidal activity against Haemophilus ducreyi CIP542 assessed as survival at 0.2 ug/ml by antibacterial susceptibility test relative to control; type: functional; procedure, shortened: as §1
# [5] = system: [Haemophilus] ducreyi; experiment: Bactericidal activity against Haemophilus ducreyi CIP542 assessed as survival at 20 ug/ml by antibacterial susceptibility test relative to control; type: functional, organism-based; procedure, shortened: as §1
# [6] = system: Escherichia coli; experiment: Bactericidal activity against Escherichia coli ML35 assessed as survival at 20 ug/ml relative to control; type: functional; procedure, shortened: as §1
# [7] = system: [Haemophilus] ducreyi; experiment: Bactericidal activity against Haemophilus ducreyi 35000HP assessed as survival at 2 ug/ml relative to control; type: functional; procedure, shortened: as §1
# [8] = system: Escherichia coli; experiment: Bactericidal activity against Escherichia coli ML35 after 48 to 72 hrs by radial diffusion assay; type: functional; details: read-out: MEC
# Procedure, shortened: (§2)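 Radial diffusion assay with salts omitted from the agarose underlay. Activity units are taken from inhibition zones around peptide-loaded wells. MEC is the x intercept of the best-fit line of activity against peptide concentration. Where fewer than two concentrations were active, MEC is recorded as >158 μg/ml, the assay's upper limit. Values are means of three independent assays, each run in duplicate.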
# [9] = system: [Haemophilus] ducreyi; experiment: Bactericidal activity against Haemophilus ducreyi 35000HP after 48 to 72 hrs by radial diffusion assay; type: functional; details: read-out: MEC; procedure, shortened: as §2
# [10] = system: [Haemophilus] ducreyi; experiment: Bactericidal activity against Haemophilus ducreyi CIP542 after 48 to 72 hrs by radial diffusion assay; type: functional; details: read-out: MEC; procedure, shortened: as §2
# [11] = system: [Haemophilus] ducreyi; experiment: Bactericidal activity against Haemophilus ducreyi 35000HP assessed as survival at 2 ug/ml by tenfold serial dilution assay relative to control; type: functional
# Procedure, shortened: (§3)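 Mid-log-phase cells were suspended in 10 mM sodium phosphate (pH 7.4) with 1% brain-heart infusion broth and exposed to peptide dilutions for 1 h, at 33°C for H. ducreyi or 37°C for E. coli. Survivors were counted by plating, and survival was expressed as a percent of peptide-free control wells. Values are means of three independent assays.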
# [12] = system: Escherichia coli; experiment: Bactericidal activity against Escherichia coli ML35 assessed as survival at 2 ug/ml by tenfold serial dilution assay relative to control; type: functional; procedure, shortened: as §3
# [13] = system: [Haemophilus] ducreyi; experiment: Bactericidal activity against Haemophilus ducreyi 35000HP assessed as survival at 0.5 ug/ml by twofold serial dilution assay relative to control; type: functional; procedure, shortened: as §3
# [14] = system: Escherichia coli; experiment: Bactericidal activity against Escherichia coli ML35 assessed as survival at 0.5 ug/ml by twofold serial dilution assay relative to control; type: functional; procedure, shortened: as §3
Compound,Activity [1],Activity [2],Activity [3],Activity [4],Activity [5],Activity [6],Activity [7],minimal effective concentration [8],minimal effective concentration [9],minimal effective concentration [10],Activity [11],Activity [12],Activity [13],Activity [14]
CC[C@H](C)[C@@H]1NC(=O)[C@H](CCCNC(=N)N)NC(=O)[C@H](Cc2ccc(O)cc2)NC(=O)[C@H](CCC(=O)O)NC(=O)[C@H](CCC(N)=O)NC(=O)[C@H](CO)NC(=O)[C@H](CCCNC(=N)N)NC(=O)[C@@H]2CSSC[C@@H](C(=O)N[C@@H](CC(C)C)C(=O)N[C@@H](CCCNC(=N)N)C(=O)N[C@@H](CCCCN)C(=O)O)NC(=O)[C@@H]3NC(=O)[C@H](C)NC(=O)[C@H](Cc4ccc(O)cc4)NC(=O)[C@H]([C@@H](C)O)NC(=O)[C@H](CC(N)=O)NC(=O)[C@H]4CCCN4C(=O)[C@H](CSSC[C@H](NC(=O)[C@H](CCCNC(=N)N)NC(=O)[C@H](C)NC(=O)[C@H]([C@@H](C)O)NC(=O)CNC(=O)[C@H](Cc4ccc(O)cc4)NC(=O)CNC(=O)[C@@H](NC(=O)[C@@H](NC(=O)[C@H](CCCNC(=N)N)NC(=O)[C@H](CC(=O)O)NC(=O)[C@H](CC(C)C)NC(=O)[C@@H](N)CCC(=O)O)[C@@H](C)CC)CSS3)C(=O)N[C@@H](CCCNC(=N)N)C(=O)N[C@@H](CCCCN)C(=O)N[C@@H](CCCCN)C(=O)N2)NC(=O)[C@H](CCCNC(=N)N)NC(=O)CNC1=O,inactive,inactive,inactive,inactive,inactive,–,–,–,–,–,–,–,–,–
"CC[C@H](C)[C@@H]1NC(=O)[C@@H]2CSSC[C@@H]3NC(=O)[C@H](Cc4ccccc4)NC(=O)[C@H](C)NC(=O)[C@H](Cc4c[nH]c5ccccc45)NC(=O)[C@H](CC(C)C)NC(=O)[C@H](CCCNC(=N)N)NC(=O)CNC(=O)[C@H](CCC(N)=O)NC(=O)[C@H](Cc4ccc(O)cc4)NC(=O)[C@H]([C@@H](C)CC)NC(=O)[C@H](CSSC[C@H](NC(=O)[C@H](Cc4ccc(O)cc4)NC(=O)[C@@H](N)CSSC[C@@H](C(=O)O)NC3=O)C(=O)N[C@@H](CCCNC(=N)N)C(=O)N[C@@H]([C@@H](C)CC)C(=O)N3CCC[C@H]3C(=O)N[C@@H](C)C(=O)N2)NC(=O)[C@H]([C@@H](C)O)NC(=O)CNC(=O)[C@H](Cc2ccc(O)cc2)NC(=O)[C@H](CCCNC(=N)N)NC(=O)[C@H](CCCNC(=N)N)NC(=O)[C@H](CCC(=O)O)NC(=O)CNC(=O)[C@H](C)NC1=O (H-CYCRIPACIAGERRYGTCIYQGRLWAFCC-OH; disulfide 1-29, 3-18, 8-28)",inactive,inactive,inactive,inactive,inactive,10%,–,–,–,–,–,–,–,–
"CC[C@H](C)[C@@H]1NC(=O)[C@H](CCCCN)NC(=O)[C@H]([C@@H](C)O)NC(=O)[C@H](Cc2ccccc2)NC(=O)[C@H]([C@@H](C)CC)NC(=O)[C@@H]2CCCN2C(=O)[C@@H]2CSSC[C@@H](C(=O)N[C@@H](CCCCN)C(=O)O)NC(=O)[C@@H]3CSSC[C@H](NC(=O)[C@H](CC(N)=O)NC(=O)[C@H](Cc4ccc(O)cc4)NC(=O)[C@H](Cc4cnc[nH]4)NC(=O)[C@@H](N)CC(=O)O)C(=O)N[C@@H](C(C)C)C(=O)N[C@@H](CO)C(=O)N[C@@H](CO)C(=O)NCC(=O)NCC(=O)N[C@@H](CCC(N)=O)C(=O)N[C@@H](CSSC[C@H](NC(=O)[C@H]([C@@H](C)O)NC(=O)CNC(=O)[C@H](CCC(N)=O)NC1=O)C(=O)N[C@@H](Cc1ccc(O)cc1)C(=O)N[C@@H](CCCNC(=N)N)C(=O)NCC(=O)N[C@@H](CCCCN)C(=O)N[C@@H](C)C(=O)N[C@@H](CCCCN)C(=O)N3)C(=O)N[C@@H](CC(C)C)C(=O)N[C@@H](Cc1ccc(O)cc1)C(=O)N[C@@H](CO)C(=O)N[C@@H](C)C(=O)N2 (H-DHYNCVSSGGQCLYSACPIFTKIQGTCYRGKAKCCK-OH; disulfide 5-34, 12-27, 17-35)",inactive,inactive,inactive,inactive,inactive,–,–,–,–,–,–,–,–,–
"CC[C@H](C)[C@@H]1NC(=O)[C@H](CCCNC(=N)N)NC(=O)[C@H](Cc2ccc(O)cc2)NC(=O)[C@H](CCC(=O)O)NC(=O)[C@H](CCC(N)=O)NC(=O)[C@H](CO)NC(=O)[C@H](CCCNC(=N)N)NC(=O)[C@@H]2CSSC[C@@H](C(=O)N[C@@H](CC(C)C)C(=O)N[C@@H](CCCNC(=N)N)C(=O)N[C@@H](CCCCN)C(=O)O)NC(=O)[C@@H]3CSSC[C@H](NC(=O)[C@@H](NC(=O)[C@H](CCCNC(=N)N)NC(=O)[C@H](CC(=O)O)NC(=O)[C@H](CC(C)C)NC(=O)[C@@H](N)CCC(=O)O)[C@@H](C)CC)C(=O)NCC(=O)N[C@@H](Cc4ccc(O)cc4)C(=O)NCC(=O)N[C@@H]([C@@H](C)O)C(=O)N[C@@H](C)C(=O)N[C@@H](CCCNC(=N)N)C(=O)N[C@@H](CSSC[C@H](NC(=O)[C@H](CCCNC(=N)N)NC(=O)CNC1=O)C(=O)N1CCC[C@H]1C(=O)N[C@@H](CC(N)=O)C(=O)N[C@@H]([C@@H](C)O)C(=O)N[C@@H](Cc1ccc(O)cc1)C(=O)N[C@@H](C)C(=O)N3)C(=O)N[C@@H](CCCNC(=N)N)C(=O)N[C@@H](CCCCN)C(=O)N[C@@H](CCCCN)C(=O)N2 (H-ELDRICGYGTARCRKKCRSQEYRIGRCPNTYACCLRK-OH; disulfide 6-33, 13-27, 17-34)",–,–,–,–,–,<7%,>84%,12.6 µg/mL,> 158 µg/mL,> 158 µg/mL,–,–,–,–
CC[C@H](C)[C@H](NC(=O)[C@H](CCCCN)NC(=O)[C@H](CCC(=O)O)NC(=O)[C@H](CCCCN)NC(=O)[C@H](CO)NC(=O)[C@H](CCCCN)NC(=O)[C@H](CCCNC(=N)N)NC(=O)[C@H](Cc1ccccc1)NC(=O)[C@H](Cc1ccccc1)NC(=O)[C@H](CC(=O)O)NC(=O)CNC(=O)[C@H](CC(C)C)NC(=O)[C@@H](N)CC(C)C)C(=O)NCC(=O)N[C@@H](CCCCN)C(=O)N[C@@H](CCC(=O)O)C(=O)N[C@@H](Cc1ccccc1)C(=O)N[C@@H](CCCCN)C(=O)N[C@@H](CCCNC(=N)N)C(=O)N[C@H](C(=O)N[C@H](C(=O)N[C@@H](CCC(N)=O)C(=O)N[C@@H](CCCNC(=N)N)C(=O)N[C@H](C(=O)N[C@@H](CCCCN)C(=O)N[C@@H](CC(=O)O)C(=O)N[C@@H](Cc1ccccc1)C(=O)N[C@@H](CC(C)C)C(=O)N[C@@H](CCCNC(=N)N)C(=O)N[C@@H](CC(N)=O)C(=O)N[C@@H](CC(C)C)C(=O)N[C@H](C(=O)N1CCC[C@H]1C(=O)N[C@@H](CCCNC(=N)N)C(=O)N[C@H](C(=O)N[C@@H](CCC(=O)O)C(=O)N[C@@H](CO)C(=O)O)[C@@H](C)O)C(C)C)[C@@H](C)CC)C(C)C)[C@@H](C)CC [CATHELICIDIN],inactive,inactive,inactive,inactive,inactive,–,–,6.2 µg/mL,> 158 µg/mL,> 158 µg/mL,16%,5%,43%,3%
